# Screening results as filed in PubChem BioAssay.
# Neddylation inh: inhibitors of cullin neddylation, primary screen, biochemical, TR-FRET, uHTS, NAE and Ubc12; NEDD8-conjugating enzyme Ubc12 (Homo sapiens) + NEDD8-activating enzyme E1 regulatory …; inhibition, % at 25 µM; 360,000 tested, 0.58% active; in the data active = inhibition above about 36%
# Target sequence (P61081 whole entry, looked up): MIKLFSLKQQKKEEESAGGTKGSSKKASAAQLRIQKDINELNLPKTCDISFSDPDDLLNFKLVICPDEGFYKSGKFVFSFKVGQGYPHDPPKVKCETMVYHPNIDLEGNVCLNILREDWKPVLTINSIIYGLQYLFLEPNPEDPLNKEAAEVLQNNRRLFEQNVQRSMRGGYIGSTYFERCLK
# Target sequence (Q13564 whole entry, looked up): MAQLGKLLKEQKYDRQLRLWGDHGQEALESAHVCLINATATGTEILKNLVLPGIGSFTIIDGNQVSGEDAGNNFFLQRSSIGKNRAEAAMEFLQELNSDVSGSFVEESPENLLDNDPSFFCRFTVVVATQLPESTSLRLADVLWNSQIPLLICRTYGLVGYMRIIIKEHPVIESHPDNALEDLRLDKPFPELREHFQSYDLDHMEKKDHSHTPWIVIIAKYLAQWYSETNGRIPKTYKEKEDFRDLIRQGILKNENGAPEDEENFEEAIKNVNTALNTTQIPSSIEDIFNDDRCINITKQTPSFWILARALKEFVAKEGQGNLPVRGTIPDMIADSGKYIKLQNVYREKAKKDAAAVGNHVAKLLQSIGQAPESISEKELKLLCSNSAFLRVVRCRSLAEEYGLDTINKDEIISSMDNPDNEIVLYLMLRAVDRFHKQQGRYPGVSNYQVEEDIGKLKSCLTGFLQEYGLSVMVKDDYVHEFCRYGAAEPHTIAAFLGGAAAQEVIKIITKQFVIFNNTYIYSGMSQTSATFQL
# Tb MetRS inh: T. brucei MetRS inhibitors, primary screen, biochemical, luminescence. 360,000 tested, 0.4% active. inhibition, % at 11.9 µM. purified T. brucei MetRS, ATP depletion, Kinase-Glo luminescence. methionyl-tRNA synthetase (Trypanosoma brucei brucei);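 active = inhibition above a per-plate cutoff of the control wells' mean inhibition plus 3 SD, cut at about 5.5% in these data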;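 also: 0% = DMSO wells median and 100% = median of wells with control inhibitor compound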
#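 Test system – parasite MetRS enzyme · Reagent – substrates ATP, L-methionine and bulk Escherichia coli tRNA · Doses – 11.9 µM compound single dose, 0.9% DMSO · Times – 15 min enzyme-compound preincubation, 2 h reaction, 10 min detection, 25 °C · Signal – Kinase-Glo luminescence, ATP depletion format · Controls – DMSO-only wells as low control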
# CSN inh: inhibitors of CSN-mediated cullin deneddylation, primary screen, biochemical, fluorescence polarization, uHTS | COP9 signalosome complex subunit 5 (Homo sapiens), Q92905 | Purified CSN, SCF-Nedd8-OG deneddylation | inhibition, % at 12.5 µM | 360,000 tested, 0.38% active;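 active = pattern-corrected inhibition above about 35%, with an unprinted fluorescence ratio check between 0.5 and 1.5, limit read from the data, passing the limit was not always enough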;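 also: 0% = enzyme with substrate and 100% = substrate without enzyme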
#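 Test system: purified human Csn5 enzyme expressed in HEK293T cells. Amount: 0.24 nM enzyme. Reagent: SCFSkp2-Nedd8OG substrate at 10 nM final. Schedule: 90 min incubation of compound, enzyme and substrate at room temperature. Detection: fluorescence polarization. Read-out: % inhibition of substrate cleavage by Csn5.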
# Rpn11 inh: Rpn11 (PSMD14) deubiquitinase inhibitors, primary screen, biochemical, fluorescence polarization, uHTS. 26S proteasome non-ATPase regulatory subunit 14 (Homo sapiens), O00487. 360,000 tested, 0.59% active. AID 588493, 2011. human 26S proteasome, Ub4-pepOG fluorescence polarization; 20S core pre-blocked with epoxomicin. inhibition, % at 20 µM;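 active = inhibition at 20 µM, scaled to each plate's controls, above about 33%, limit read from the data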
# HNF4A DNA FP: change in binding of human HNF4A to DNA, primary screen, biochemical, fluorescence polarization, FITC-DNA. 1 h. activity change, % at 10 µM. 360,000 tested, 0.3% active. AID 1224865, 2016; in the data active = activity change above about 30%, passing the limit was not always enough
# PREPL inh: PREPL enzyme inhibitors, primary screen, biochemical, fluorescence polarization | inhibition, % at 5.96 µM | Prolyl endopeptidase-like (Homo sapiens), Q4J6C6 | 320,000 tested, 0.68% active | recombinant PREPL, fluorescence polarization activity-based probe | AID 2751, 2010; in the data active = inhibition above about 43%;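 also: 0% = enzyme with DMSO and 100% = wells lacking enzyme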
# TbMetRS confirm: T. brucei MetRS inhibitors, confirmation, biochemical, luminescence; shares compounds with Tb MetRS inh; T. brucei MetRS enzyme, luminescence (ATP depletion); inhibition, % at 11.9 µM; 1,400 tested, 93% active; AID 624412, 2012; in the data active = inhibition above about 7%
# Jurkat tox: Jurkat T cell cytotoxicity, cytotoxicity control for T. brucei MetRS inhibitor project, luminescence, high throughput. shares compounds with Tb MetRS inh. Jurkat cells viability, ATP luminescence. inhibition, % at 8.3 µM. 1,400 tested, 12% active. AID 624413, 2012; in the data active = inhibition above about 15%;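 also: 0% = vehicle and 100% = reference inhibitor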
# Tb MetRS inh FP: T. brucei MetRS inhibitors, orthogonal assay for T. brucei MetRS inhibitor project, biochemical, fluorescence polarization; 1,400 tested, 44% active; shares compounds with Tb MetRS inh; AID 651607, 2012; purified T. brucei MetRS; inhibition, % at 11.9 µM; in the data active = inhibition above about 17%;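 also: 0% = vehicle wells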
# * marks the source's active call; other numbers are inactive results; . = no result shown. This is a sample that favours compounds with a hit; in the whole collection about 2.4% have one here.
SMILES,Neddylation inh,Tb MetRS inh,CSN inh,Rpn11 inh,HNF4A DNA FP,PREPL inh,TbMetRS confirm,Jurkat tox,Tb MetRS inh FP
O=C(O)CCC(=O)Nc1cccc(C(=O)Nc2cccc(Cl)c2)c1,-8,-1,-4,-2,-3,-7,.,.,.
Cc1cc(SCC(=O)N/N=C/c2ccc(O)c(O)c2O)c(C)cc1Br,-5,76*,-7,-5,-2,1,103*,56*,84*
C[C@@H]1CN([C@@H](C)CO)C(=O)c2cc(NC(=O)Nc3ccccc3)ccc2O[C@@H](C)CCCCO[C@H]1CN(C)C(=O)Nc1ccc(C(F)(F)F)cc1,-12,18*,1,0,-3,.,22*,3,15
CC(C(=O)N(C)C1CCS(=O)(=O)C1)N1C(=O)/C(=C/c2ccco2)SC1=S (stereo unspecified),-2,0,8,19,8,0,.,.,.
O=C1NC[C@H](CCCCN2C[C@H](Cc3ccc(O)cc3)N(CCC3CCCCC3)C(=O)C2=O)N(CCC2CCCCC2)C1=O,0,-1,-2,.,-2,.,.,.,.
COc1cccc(NC(=O)C(C#N)Cc2ccncc2)c1 (stereo unspecified),0,16*,-2,-5,-2,10,1,3,3
Cn1c(SCc2ccccc2)nnc1-c1c[nH]c2ccccc12,3,8.3*,-3,-7,1,-20,19*,5,6
COc1ccc(CNC(=O)CSc2nc3ccc(C)cc3[nH]2)cc1OC,0,8.9*,-1,-4,-3,14,21*,3,7
CCOC(=O)C1(C)CCCN(C(=O)c2snnc2C)C1 (stereo unspecified),6,0,-1,-4,2,.,.,.,.
CCN(CC)C(=O)CCCOc1ccc(Cl)cc1Cl,0,9.1*,2,5,-1,-8,16*,13,5
Cc1cnc(CNC(=O)C2CCC(=O)N(Cc3ccc(Cl)cc3)C2)[nH]1 (stereo unspecified),2,32*,3,2,-5,-3,69*,-1,36*
CS(=O)(=O)N(CC(=O)Nc1ccc2c(c1)OCO2)Cc1ccc(Cl)cc1,-1,14*,-8,-5,-3,2,23*,3,8
FC(F)(F)c1nnc2ccc(Cl)nn12,2,0,-3,-1,-3,19,.,.,.
O=C(c1ccco1)N1CCN(C(=O)c2ccc(COc3ccc(Cl)cc3Cl)o2)CC1,9,5.9*,0,-4,2,-27,16*,2,13
O=C(CSc1nc2ccc(Cl)cc2[nH]1)N1CCN(C(=O)c2ccco2)CC1,8,12*,-13,3,2,3,14*,17*,12
COc1cc(-c2coc3c(C(=O)NCc4cccc(Cl)c4)cccc23)ccc1O,19,0,6,-10,-1,.,.,.,.
CCCCCCCCN1C(=O)[C@H](CC(=O)NCCC(C)C)C[C@@]2(C(=O)OCC)CCC=C12,-7,0,-1,.,3,.,.,.,.
O=C(COc1ccc(Cl)cc1Cl)NNC(=S)NCc1ccco1,7,6.4*,-6,1,-2,-11,4,12,15
CC(C)Cc1nnc(NC(=O)Nc2ccccc2)s1,8,16*,8,5,-4,-20,32*,-4,11
Cc1ccc(NS(=O)(=O)c2c(C)[nH]c(C)c2C(=O)N2CCCCC2)cc1Cl,-1,22*,5,0,1,12,32*,2,12
CCOc1ccc(C(CN2CCOCC2)C(C)=O)cc1OC (stereo unspecified),-4,-1,3,-8,-2,.,.,.,.
CCOC(=O)CN1C(=O)CN(c2ccc(C)c(C)c2)C1=O,-1,-1,-4,-7,-1,8,.,.,.
CCc1ccc(S(=O)(=O)Nc2cccc(-c3ccc4nnc(C)n4n3)c2)s1,5,0,-9,4,4,-4,.,.,.
Cn1c(=O)[nH]c(=O)c2c1nc(N1CCOCC1)n2CCSc1nnnn1-c1ccccc1,0,0,2,7,1,6,.,.,.
CC(CCC(=O)O)C1CC[C@H]2C3CCC4CC(=O)CCC4(C)[C@H]3CC(=O)C12C (stereo partly specified),2,0,-2,1,-5,18,.,.,.
SMILES,Neddylation inh,Tb MetRS inh,CSN inh,Rpn11 inh,HNF4A DNA FP,PREPL inh,TbMetRS confirm,Jurkat tox,Tb MetRS inh FP
NC(=O)C1(Nc2ccc(C(=O)O)cc2)CCCC1,-4,0,3,-2,0,.,.,.,.
Cc1ccc(N2CC(c3nc4ccccc4[nH]3)CC2=O)c(C)c1 (stereo unspecified),-6,8.3*,-4,7,-3,-4,9.2*,-5,10
COc1cc(OC)nc(Nc2nc(C(N)Cc3ccc(C(F)(F)F)cc3)cs2)n1 (stereo unspecified),-2,0,1,-3,5,.,.,.,.
COc1cc([N+](=O)[O-])cc(/C=N/NC(=O)c2cc(C)nc3ccccc23)c1O,-44,2,8,25,4,0,.,.,.
CCOc1ccc(N(CC(=O)Nc2ccccc2C(=O)N2CCCC2)S(C)(=O)=O)cc1,-1,-1,5,1,-3,-10,.,.,.
Clc1cccc(N/N=C(\Cc2nc3ccccc3[nH]2)c2ccccc2)c1,10,59*,4,-2,1,12,90*,3,98*
c1ccc(-n2cc(CN3CCCC(CN4CCCC4)C3)c(-c3ccc4c(c3)OCO4)n2)cc1 (stereo unspecified),-7,0,4,2,6,13,.,.,.
CC1(C)CC(Cc2ccc(C(=O)c3ccccc3)cc2)N(C(=O)OC(C)(C)C)N1 (stereo unspecified),-14,-1,2,13,-4,.,.,.,.
O=C(CSc1ccc2ccccc2c1)Nc1nc2ccccc2[nH]1,6,21*,-7,-5,-1,-46,29*,4,11
CCNC(=S)N(Cc1cc2cc(C)ccc2[nH]c1=O)C1CCCC1,2,11*,2,-18,-2,-9,22*,-5,11
